Data: ChEMBL document CHEMBL1177701, “Synthesis, biological evaluation, and structure-activity relationships of dithiolethiones as inducers of cytoprotective phase 2 enzymes” (J Med Chem, 2010)
Blank lines part the entries; values can stand above or below the compound they belong to. Calls of active or inactive are those of the source. The rule behind the calls is not given here.

Columns and labels:
[1] = system: Rattus norvegicus; test: Ex vivo induction of NQO1 in Sprague-Dawley rat bladder at 7.5 umol/kg/day, po for 10 days measured on day 11 relative to control; assay type: functional
How it was run: (§1)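 Female Sprague-Dawley rats, 6 per group, gavaged with compound at 7.5 µmol/kg/day or soya oil for 10 days and killed on day 11. Bladder homogenized in ice-cold 0.2% Triton X-100 and cleared by centrifugation. NQO1 activity measured by the Ernster method, GST by the Habig method. Reported as treated/control mean ± SEM, ANOVA with Student-Newman-Keuls test.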

[2] = system: Rattus norvegicus; test: Ex vivo induction of GST in Sprague-Dawley rat bladder at 7.5 umol/kg/day, po for 10 days measured on day 11 relative to control; assay type: functional; how it was run: as §1
[3] = Dissociation constant, pKa of the compound; assay type: physicochemical
[4] = system: Rattus norvegicus; test: Ex vivo induction of NQO1 in Sprague-Dawley rat liver at 7.5 umol/kg/day, po for 10 days measured on day 11 relative to control; assay type: functional
How it was run: (§2)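 Organs taken from the same rats used for the bladder study: female Sprague-Dawley, compound at 7.5 µmol/kg/day by gavage or soya oil for 10 days, killed on day 11. GI contents rinsed out under cold water and tissues stored at −80°C. Homogenized in 0.2% Triton X-100 and centrifuged. Supernatant NQO1 activity measured by the Ernster method, expressed as treated/control.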

[5] = system: Rattus norvegicus; test: Ex vivo induction of NQO1 in Sprague-Dawley rat kidney at 7.5 umol/kg/day, po for 10 days measured on day 11 relative to control; assay type: functional; how it was run: as §2
[6] = system: Rattus norvegicus; test: Ex vivo induction of NQO1 in Sprague-Dawley rat lung at 7.5 umol/kg/day, po for 10 days measured on day 11 relative to control; assay type: functional; how it was run: as §2
[7] = system: Rattus norvegicus; test: Ex vivo induction of NQO1 in Sprague-Dawley rat duodenum at 7.5 umol/kg/day, po for 10 days measured on day 11 relative to control; assay type: functional; how it was run: as §2
[8] = system: Rattus norvegicus; test: Ex vivo induction of NQO1 in Sprague-Dawley rat jejunum at 7.5 umol/kg/day, po for 10 days measured on day 11 relative to control; assay type: functional; how it was run: as §2
[9] = system: Rattus norvegicus; test: Ex vivo induction of NQO1 in Sprague-Dawley rat ileum at 7.5 umol/kg/day, po for 10 days measured on day 11 relative to control; assay type: functional; how it was run: as §2
[10] = system: Rattus norvegicus; test: Ex vivo induction of NQO1 in Sprague-Dawley rat colon at 7.5 umol/kg/day, po for 10 days measured on day 11 relative to control; assay type: functional; how it was run: as §2
[11] = system: Rattus norvegicus; test: Ex vivo induction of NQO1 in Sprague-Dawley rat stomach at 7.5 umol/kg/day, po for 10 days measured on day 11 relative to control; assay type: functional; how it was run: as §2
[12] = system: Rattus norvegicus; test: Ex vivo induction GCL protein expression in Sprague-Dawley rat bladder at 7.5 umol/kg/day, po for 10 days measured on day 11 by Western blot analysis; assay type: functional, organism-based
How it was run: (§3)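 Female Sprague-Dawley rats, 3 per group, gavaged once daily with compound at 7.5 µmol/kg or soya oil vehicle for 10 days. Killed on day 11. Bladder homogenized in 10 mM Tris-HCl pH 7.4, 0.25 M sucrose, 1 mM PMSF, 1 µg/ml leupeptin. 25-40 µg protein run by SDS-PAGE, then Western blot, with GAPDH as loading control.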

[13] = system: Rattus norvegicus; test: Ex vivo induction GST-alpha protein expression in Sprague-Dawley rat bladder at 7.5 umol/kg/day, po for 10 days measured on day 11 by Western blot analysis; assay type: functional, organism-based; how it was run: as §3
[14] = system: Rattus norvegicus; test: Ex vivo induction GST-mu protein expression in Sprague-Dawley rat bladder at 7.5 umol/kg/day, po for 10 days measured on day 11 by Western blot analysis; assay type: functional, organism-based; how it was run: as §3
[15] = system: Rattus norvegicus; test: Ex vivo induction GST-pi protein expression in Sprague-Dawley rat bladder at 7.5 umol/kg/day, po for 10 days measured on day 11 by Western blot analysis; assay type: functional, organism-based; how it was run: as §3
[16] = system: NBT2; test: Induction of NQO1 protein expression in rat NBT2 cells after 24 hrs by Western blot analysis; assay type: functional, cell-based
How it was run: (§4)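 NBT-II rat bladder carcinoma cells grown in MEM with 10% FBS. Plated overnight, then exposed to compound at 25 or 50 µM for 24 h, with 0.1% DMSO final. Cells trypsinized, lysed with 1 mM PMSF and sonicated. 25-40 µg protein taken for Western blot, GAPDH as loading control. At least two experiments.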

[17] = system: NBT2; test: Induction of GST-mu protein expression in rat NBT2 cells after 24 hrs by Western blot analysis; assay type: functional, cell-based; how it was run: as §4
[18] = system: NBT2; test: Induction of GST-alpha protein expression in rat NBT2 cells after 24 hrs by Western blot analysis; assay type: functional, cell-based; how it was run: as §4
[19] = system: NBT2; test: Induction of GST-pi protein expression in rat NBT2 cells at 25 to 50 uM after 24 hrs by Western blot analysis; assay type: functional, cell-based; how it was run: as §4
[20] = system: NBT2; test: Induction of GCL protein expression in rat NBT2 cells at 25 to 50 uM after 24 hrs by Western blot analysis; assay type: functional, cell-based; how it was run: as §4
[21] = target: T1, Nuclear factor erythroid 2-related factor 2 (Rattus norvegicus) (UniProt O54968); test: Induction of Nrf-mediated NQO1 protein expression in wild type rat NBT2 cells at 25 uM after 24 hrs Western blot analysis; assay type: functional, cell-based
T1 sequence (whole entry): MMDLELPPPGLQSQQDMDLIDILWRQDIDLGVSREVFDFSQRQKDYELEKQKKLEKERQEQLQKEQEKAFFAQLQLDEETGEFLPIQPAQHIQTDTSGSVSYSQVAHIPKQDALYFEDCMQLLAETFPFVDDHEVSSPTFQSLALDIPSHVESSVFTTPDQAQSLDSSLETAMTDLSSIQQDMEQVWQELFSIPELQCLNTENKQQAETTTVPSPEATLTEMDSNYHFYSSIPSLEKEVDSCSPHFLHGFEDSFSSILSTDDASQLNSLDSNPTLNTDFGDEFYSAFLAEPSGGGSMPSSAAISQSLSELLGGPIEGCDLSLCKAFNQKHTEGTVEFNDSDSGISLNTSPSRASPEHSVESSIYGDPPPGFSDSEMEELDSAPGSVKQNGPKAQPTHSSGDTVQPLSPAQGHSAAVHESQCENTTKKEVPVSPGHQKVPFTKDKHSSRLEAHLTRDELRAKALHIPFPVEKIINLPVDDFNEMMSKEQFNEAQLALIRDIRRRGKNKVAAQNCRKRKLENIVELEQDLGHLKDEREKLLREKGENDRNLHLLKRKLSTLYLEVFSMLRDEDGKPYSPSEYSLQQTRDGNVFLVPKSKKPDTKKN
How it was run: (§5)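 NBT-II cells transfected with Nrf2 stealth RNAi or control RNAi (0.584 nmol per dish, lipofectamine 2000) for 48 h. Then treated with compound at 25 µM or vehicle for 24 h, with 0.1% DMSO final. Lysates analyzed by Western blot for Nrf2, GCL, GST-α, GST-μ and NQO1, with GAPDH as loading control.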

[22] = system: NBT2; test: Induction of GCL protein expression in Nrf gene knockout rat NBT2 cells at 25 uM after 24 hrs Western blot analysis; assay type: functional, cell-based; how it was run: as §5
[23] = system: NBT2; test: Induction of GST-alpha protein expression in Nrf gene knockout rat NBT2 cells at 25 uM after 24 hrs Western blot analysis; assay type: functional, cell-based; how it was run: as §5
[24] = system: NBT2; test: Induction of GST-mu protein expression in Nrf gene knockout rat NBT2 cells at 25 uM after 24 hrs Western blot analysis; assay type: functional, cell-based; how it was run: as §5
[25] = system: NBT2; test: Induction of NQO1 protein expression in Nrf gene knockout rat NBT2 cells at 25 uM after 24 hrs Western blot analysis; assay type: functional, cell-based; how it was run: as §5
[26] = target: T1, Nuclear factor erythroid 2-related factor 2 (Rattus norvegicus); test: Induction of Nrf in wild type rat NBT2 cells at 25 uM after 24 hrs Western blot analysis; assay type: functional, cell-based; how it was run: as §5
[27] = system: NBT2; test: Induction of Nrf protein expression in Nrf gene knockout rat NBT2 cells at 25 uM after 24 hrs Western blot analysis; assay type: functional, cell-based; how it was run: as §5
[28] = target: T1, Nuclear factor erythroid 2-related factor 2 (Rattus norvegicus); test: Induction of Nrf-mediated GCL protein expression in wild type rat NBT2 cells at 25 uM after 24 hrs Western blot analysis; assay type: functional, cell-based; how it was run: as §5
[29] = target: T1, Nuclear factor erythroid 2-related factor 2 (Rattus norvegicus); test: Induction of Nrf-mediated GST-alpha protein expression in wild type rat NBT2 cells at 25 uM after 24 hrs Western blot analysis; assay type: functional, cell-based; how it was run: as §5
[30] = target: T1, Nuclear factor erythroid 2-related factor 2 (Rattus norvegicus); test: Induction of Nrf-mediated GST-mu protein expression in wild type rat NBT2 cells at 25 uM after 24 hrs Western blot analysis; assay type: functional, cell-based; how it was run: as §5

Compound: CC1CCc2c1ssc2=S (stereo not drawn)
- fold change (FC) [1]: 1.91
- fold change (FC) [2]: 1.3

Compound: S=c1ssc2c1CCCCCC2
- fold change (FC) [1]: 1.08
- fold change (FC) [2]: 1.11

- pKa [3]: 1.2
Compound: O=C(O)c1cc(=S)ss1
- fold change (FC) [1]: 1.27
- fold change (FC) [2]: 1.11

Compound: O=c1ccss1
- fold change (FC) [1]: 1.26
- fold change (FC) [2]: 1.01

Compound: CCOC(=O)c1c(N)ssc1=S
- fold change (FC) [1]: 2.03
- fold change (FC) [2]: 1.25

Compound: COC(=O)C1CCc2c1ssc2=S (stereo not drawn)
- fold change (FC) [4]: 1.1
- fold change (FC) [5]: 1.76
- fold change (FC) [6]: 1.08
- fold change (FC) [7]: 1.14
- fold change (FC) [8]: 1.11
- fold change (FC) [9]: 1.07
- fold change (FC) [10]: 1.07
- fold change (FC) [1]: 4.39
- fold change (FC) [2]: 2.31
- fold change (FC) [11]: 1.98

- Activity [21]: Active
- Activity [26]: Active
- Activity [28]: Active
- Activity [29]: Active
- Activity [30]: Active
Compound: COC(=O)c1cssc1=S
- Activity [12]: Active
- Activity [13]: Active
- Activity [14]: Active
- Activity [15]: inactive
- Activity [16]: Dose-dependent effect
- Activity [17]: Dose-dependent effect
- Activity [18]: Dose-dependent effect
- Activity [19]: inactive
- Activity [20]: Active
- fold change (FC) [4]: 1.07
- fold change (FC) [5]: 1.45
- fold change (FC) [6]: 1.07
- fold change (FC) [7]: 1.17
- fold change (FC) [8]: 1.13
- fold change (FC) [9]: 0.95
- fold change (FC) [10]: 0.89
- fold change (FC) [1]: 5.05
- fold change (FC) [2]: 2.69
- fold change (FC) [11]: 2.36
- Activity [22]: inactive
- Activity [23]: inactive
- Activity [24]: inactive
- Activity [25]: inactive
- Activity [27]: inactive

Compound: Cc1cc(=S)ss1
- fold change (FC) [1]: 1.23
- fold change (FC) [2]: 1.08

Compound: CC1Cc2ssc(=S)c2C1 (stereo not drawn)
- fold change (FC) [1]: 1.81
- fold change (FC) [2]: 1.31

Compound: Cc1c(S)ssc1=S
- fold change (FC) [1]: 1.29
- fold change (FC) [2]: 1.08

Compound: CCOC(=O)c1cssc1=S
- fold change (FC) [4]: 1.04
- fold change (FC) [5]: 1.47
- fold change (FC) [6]: 1.21
- fold change (FC) [7]: 1.21
- fold change (FC) [8]: 1.04
- fold change (FC) [9]: 1.11
- fold change (FC) [10]: 0.98
- fold change (FC) [1]: 4.82
- fold change (FC) [2]: 2.76
- fold change (FC) [11]: 2.15

Compound: CCOC(=O)C1Cc2ssc(=S)c2C1 (stereo not drawn)
- fold change (FC) [1]: 1.23
- fold change (FC) [2]: 1.11
